{"source": "ChEMBL document CHEMBL5678806", "about": "“NMS-P937, an orally available, specific small-molecule polo-like kinase 1 inhibitor with antitumor activity in solid and hematologic malignancies” (Mol Cancer Ther, 2012)", "key": {"SK-LU-1": {"tested_on": "SK-LU-1", "test": "Antiproliferative activity against human SK-LU-1 cells assessed as inhibition of cell growth incubated for 72 hrs by cell-titer glo assay", "assay_type": "functional, cell-based", "settings": "SK-LU-1, 72 h"}, "PANC-1": {"tested_on": "PANC-1", "test": "Antiproliferative activity against human PANC-1 cells assessed as inhibition of cell growth incubated for 72 hrs by cell-titer glo assay", "assay_type": "functional, cell-based", "settings": "PANC-1, 72 h", "method_in_brief": "(§1)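 Cells from ATCC or ECACC, kept in supplier-recommended medium with 1% penicillin-streptomycin at 37°C, 5% CO₂. Seeded at 10,000–30,000/cm² (adherent) or 100,000/mL (nonadherent) in medium with 10% fetal calf serum. Dosed after 24 h in duplicate with serial dilutions. Viable cells read by CellTiter-Glo 72 h later. IC50 from sigmoidal fit. At least two independent experiments.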"}, "[1]": {"test": "Antiproliferative activity against human AML-NS8 cells assessed as inhibition of cell growth incubated for 72 hrs by cell-titer glo assay", "assay_type": "functional, cell-based", "settings": "AML-NS8, 72 h", "method_in_brief": "(§2)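 Cells seeded 10,000–30,000/cm² (adherent) or 100,000/mL (suspension) in medium with 10% fetal calf serum; after 24 h treated in duplicate with serial dilutions for 72 h. Viable cells read by CellTiter-Glo luminescence; IC50 from sigmoidal fit; at least two independent experiments.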"}, "[2]": {"molecular_target": "Mitotic checkpoint serine/threonine-protein kinase BUB1 (Homo sapiens, UniProt O43683)", "sequence (O43683 whole entry)": "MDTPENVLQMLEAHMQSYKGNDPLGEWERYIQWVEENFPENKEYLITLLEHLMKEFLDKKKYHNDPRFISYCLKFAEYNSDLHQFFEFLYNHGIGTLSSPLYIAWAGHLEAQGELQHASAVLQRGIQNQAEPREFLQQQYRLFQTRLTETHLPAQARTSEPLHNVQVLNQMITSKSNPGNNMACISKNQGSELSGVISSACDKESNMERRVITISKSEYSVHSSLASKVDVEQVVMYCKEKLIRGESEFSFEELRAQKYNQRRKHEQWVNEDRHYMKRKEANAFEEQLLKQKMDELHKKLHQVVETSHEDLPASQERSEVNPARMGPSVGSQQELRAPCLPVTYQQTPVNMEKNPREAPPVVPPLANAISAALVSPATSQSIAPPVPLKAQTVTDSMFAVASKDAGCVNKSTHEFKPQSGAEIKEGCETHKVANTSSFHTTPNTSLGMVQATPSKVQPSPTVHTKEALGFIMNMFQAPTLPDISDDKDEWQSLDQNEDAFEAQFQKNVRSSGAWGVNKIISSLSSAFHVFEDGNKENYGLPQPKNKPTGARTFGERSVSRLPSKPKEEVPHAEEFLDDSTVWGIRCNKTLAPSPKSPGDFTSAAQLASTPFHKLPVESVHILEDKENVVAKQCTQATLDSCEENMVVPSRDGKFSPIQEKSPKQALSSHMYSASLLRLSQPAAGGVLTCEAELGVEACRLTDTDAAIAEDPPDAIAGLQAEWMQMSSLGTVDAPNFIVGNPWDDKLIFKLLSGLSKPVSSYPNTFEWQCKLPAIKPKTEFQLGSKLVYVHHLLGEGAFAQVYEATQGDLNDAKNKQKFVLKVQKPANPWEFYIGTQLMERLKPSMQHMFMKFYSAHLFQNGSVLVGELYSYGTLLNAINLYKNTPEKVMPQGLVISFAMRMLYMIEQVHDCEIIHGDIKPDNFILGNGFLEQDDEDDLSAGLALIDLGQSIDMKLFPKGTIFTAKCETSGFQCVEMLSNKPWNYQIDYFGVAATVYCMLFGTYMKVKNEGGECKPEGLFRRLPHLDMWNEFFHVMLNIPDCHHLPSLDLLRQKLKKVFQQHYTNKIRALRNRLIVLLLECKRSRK", "test": "Inhibition of BUB1 (unknown origin) in presence of [gamma-33P]ATP"}, "NCI-H2228": {"tested_on": "NCI-H2228", "test": "Antiproliferative activity against human NCI-H2228 cells assessed as inhibition of cell growth incubated for 72 hrs by cell-titer glo assay", "assay_type": "functional, cell-based", "settings": "NCI-H2228, 72 h", "method_in_brief": "as §1"}, "[3]": {"molecular_target": "Death-associated protein kinase 3 (Homo sapiens) (UniProt O43293)", "sequence (O43293 whole entry, looked up, the tested form may be a part)": "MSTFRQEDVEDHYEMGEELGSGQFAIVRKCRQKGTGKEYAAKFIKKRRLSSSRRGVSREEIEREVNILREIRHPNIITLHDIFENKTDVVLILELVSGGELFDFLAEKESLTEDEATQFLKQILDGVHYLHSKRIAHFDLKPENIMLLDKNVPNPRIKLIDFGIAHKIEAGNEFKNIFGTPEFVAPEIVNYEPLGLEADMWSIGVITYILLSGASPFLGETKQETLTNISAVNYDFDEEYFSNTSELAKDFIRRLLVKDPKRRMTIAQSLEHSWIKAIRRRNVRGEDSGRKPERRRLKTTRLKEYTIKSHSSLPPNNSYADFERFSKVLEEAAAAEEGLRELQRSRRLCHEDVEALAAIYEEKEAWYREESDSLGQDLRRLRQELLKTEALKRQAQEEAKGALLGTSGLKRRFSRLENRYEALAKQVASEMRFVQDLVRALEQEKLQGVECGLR", "test": "Inhibition of N-terminal GST tagged recombinant human ZIPK (1 to 290 residues) expressed in E. coli assessed as residual activity at 1 uM relative to control"}, "NCI-H1770": {"tested_on": "NCI-H1770", "test": "Antiproliferative activity against human NCI-H1770 cells assessed as inhibition of cell growth incubated for 72 hrs by cell-titer glo assay", "assay_type": "functional, cell-based", "settings": "NCI-H1770, 72 h", "method_in_brief": "as §1"}, "COLO-741": {"tested_on": "COLO-741", "test": "Antiproliferative activity against human COLO-741 cells assessed as inhibition of cell growth incubated for 72 hrs by cell-titer glo assay", "assay_type": "functional, cell-based", "settings": "COLO-741, 72 h", "method_in_brief": "as §2"}, "NCI-H1437": {"tested_on": "NCI-H1437", "test": "Antiproliferative activity against human NCI-H1437 cells assessed as inhibition of cell growth incubated for 72 hrs by cell-titer glo assay", "assay_type": "functional, cell-based", "settings": "NCI-H1437, 72 h", "method_in_brief": "as §1"}, "U2OS": {"tested_on": "U2OS", "test": "Effect on cell morphology in human U2OS cells expressing GFP/alpha-tubulin fusion protein assessed as aberrant number of spindle poles at 1 uM incubated for 24 hrs by laser scanning confocal microscopy analysis", "assay_type": "functional, cell-based"}, "[4]": {"molecular_target": "Calcium/calmodulin-dependent protein kinase type II subunit delta (Homo sapiens) (UniProt Q13557)", "sequence (Q13557 whole entry)": "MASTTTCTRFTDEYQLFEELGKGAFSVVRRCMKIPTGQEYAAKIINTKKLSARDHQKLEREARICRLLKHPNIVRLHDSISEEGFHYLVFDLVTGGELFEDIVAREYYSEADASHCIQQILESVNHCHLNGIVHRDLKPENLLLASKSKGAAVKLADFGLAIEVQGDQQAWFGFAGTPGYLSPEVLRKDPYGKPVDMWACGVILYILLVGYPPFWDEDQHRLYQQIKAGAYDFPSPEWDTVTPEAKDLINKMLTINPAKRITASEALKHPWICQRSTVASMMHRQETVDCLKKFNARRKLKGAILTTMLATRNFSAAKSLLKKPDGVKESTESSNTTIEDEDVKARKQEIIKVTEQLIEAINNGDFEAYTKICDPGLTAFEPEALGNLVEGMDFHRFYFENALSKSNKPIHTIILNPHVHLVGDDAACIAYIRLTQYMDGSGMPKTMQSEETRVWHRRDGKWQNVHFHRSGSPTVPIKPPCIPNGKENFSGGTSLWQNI", "test": "Inhibition of recombinant full length human CaMKIIdelta assessed as residual activity at 1 uM relative to control"}, "DLD-1": {"tested_on": "DLD-1", "test": "Antiproliferative activity against human DLD-1 cells assessed as inhibition of cell growth incubated for 72 hrs by cell-titer glo assay", "assay_type": "functional, cell-based", "settings": "DLD-1, 72 h", "method_in_brief": "as §2"}, "LS180": {"tested_on": "LS180", "test": "Antiproliferative activity against human LS180 cells assessed as inhibition of cell growth incubated for 72 hrs by cell-titer glo assay", "assay_type": "functional, cell-based", "settings": "LS180, 72 h", "method_in_brief": "(§3)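 Cells seeded at 10,000–30,000/cm² (adherent) or 100,000/mL (nonadherent) in medium with 10% fetal calf serum; after 24 h, treated in duplicate with serial dilutions for 72 h. Viable cell number read by CellTiter-Glo luminescence; IC50 from sigmoidal fit; at least two independent experiments.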"}, "[5]": {"test": "AUC in Beagle dog at 5 mg/kg, iv by LC-MS analysis", "assay_type": "ADME, organism-based, Canis lupus familiaris", "settings": "in vivo"}, "[6]": {"molecular_target": "Ribosomal protein S6 kinase alpha-1 (Rattus norvegicus) (UniProt Q63531)", "test": "Inhibition of N-terminal His6 and HA (YPYDV PDYA) tagged recombinant full-length (1 to end residues) rat Rsk1 expressed in baculovirus infected Sf21 cells assessed as residual activity at 0.1 uM relative to control"}, "HT-29": {"tested_on": "HT-29", "test": "Antitumor activity against human HT-29 cells xenografted in nu/nu mouse assessed as tumor growth inhibition at 60 mg/kg, po administered for 10 days", "assay_type": "functional, organism-based", "settings": "time 10.0 day"}, "HL-60": {"tested_on": "HL-60", "test": "Antitumor activity against human HL-60 cells xenografted in nu/nu mouse assessed as tumor growth inhibition at 60 mg/kg, po administered for 10 days relative to control", "assay_type": "functional", "settings": "HL-60, 240 h, time 10 day, read-out: TGI"}, "[7]": {"molecular_target": "Serine/threonine-protein kinase 26 (Homo sapiens, UniProt Q9P289)", "sequence (Q9P289 whole entry)": "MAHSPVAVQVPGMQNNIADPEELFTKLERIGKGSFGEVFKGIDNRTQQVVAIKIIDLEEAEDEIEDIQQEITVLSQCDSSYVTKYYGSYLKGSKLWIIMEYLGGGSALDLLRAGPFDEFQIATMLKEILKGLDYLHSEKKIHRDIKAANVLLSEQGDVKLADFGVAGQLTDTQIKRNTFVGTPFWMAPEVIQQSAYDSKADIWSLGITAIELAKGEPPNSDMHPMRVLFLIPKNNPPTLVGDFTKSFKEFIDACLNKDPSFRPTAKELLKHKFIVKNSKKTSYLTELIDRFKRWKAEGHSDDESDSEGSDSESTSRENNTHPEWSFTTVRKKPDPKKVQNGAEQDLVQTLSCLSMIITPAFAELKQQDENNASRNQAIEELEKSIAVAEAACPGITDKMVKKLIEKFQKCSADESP", "test": "Inhibition of MST4 (unknown origin) in presence of [gamma-33P]ATP"}, "HCT-15": {"tested_on": "HCT-15", "test": "Antiproliferative activity against human HCT-15 cells assessed as inhibition of cell growth incubated for 72 hrs by cell-titer glo assay", "assay_type": "functional, cell-based", "settings": "HCT-15, 72 h", "method_in_brief": "as §3"}, "[8]": {"molecular_target": "Tyrosine-protein kinase JAK3 (Homo sapiens, UniProt P52333)", "sequence (P52333 whole entry)": "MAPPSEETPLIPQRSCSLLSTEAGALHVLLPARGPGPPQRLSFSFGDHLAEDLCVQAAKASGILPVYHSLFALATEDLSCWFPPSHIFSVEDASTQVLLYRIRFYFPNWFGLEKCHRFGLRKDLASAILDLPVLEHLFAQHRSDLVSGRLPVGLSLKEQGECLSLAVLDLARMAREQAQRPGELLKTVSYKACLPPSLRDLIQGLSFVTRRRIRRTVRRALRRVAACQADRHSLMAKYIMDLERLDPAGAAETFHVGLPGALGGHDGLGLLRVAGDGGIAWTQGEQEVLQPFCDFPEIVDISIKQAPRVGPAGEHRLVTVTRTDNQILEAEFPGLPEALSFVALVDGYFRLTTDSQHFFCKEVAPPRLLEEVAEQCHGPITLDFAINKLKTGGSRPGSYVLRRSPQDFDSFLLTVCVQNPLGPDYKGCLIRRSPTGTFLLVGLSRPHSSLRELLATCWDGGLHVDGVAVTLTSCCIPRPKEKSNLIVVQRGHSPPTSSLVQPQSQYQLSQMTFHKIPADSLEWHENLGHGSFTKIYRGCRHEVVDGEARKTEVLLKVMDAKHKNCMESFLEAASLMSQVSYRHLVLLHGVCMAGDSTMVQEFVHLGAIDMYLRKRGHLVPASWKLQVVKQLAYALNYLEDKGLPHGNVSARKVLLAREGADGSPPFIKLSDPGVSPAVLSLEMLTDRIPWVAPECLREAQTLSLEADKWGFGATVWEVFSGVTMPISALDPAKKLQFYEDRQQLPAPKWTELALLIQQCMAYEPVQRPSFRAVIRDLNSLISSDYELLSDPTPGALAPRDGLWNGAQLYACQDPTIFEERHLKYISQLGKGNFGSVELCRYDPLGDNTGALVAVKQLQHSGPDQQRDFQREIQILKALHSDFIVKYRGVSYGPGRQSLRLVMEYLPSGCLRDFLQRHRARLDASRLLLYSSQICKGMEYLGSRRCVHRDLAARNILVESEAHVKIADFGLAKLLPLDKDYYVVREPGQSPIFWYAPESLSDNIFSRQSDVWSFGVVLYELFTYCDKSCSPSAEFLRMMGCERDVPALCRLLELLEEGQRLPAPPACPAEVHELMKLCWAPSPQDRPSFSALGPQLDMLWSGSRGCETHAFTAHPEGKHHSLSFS", "test": "Inhibition of JAK3 (unknown origin) in presence of [gamma-33P]ATP"}, "[9]": {"molecular_target": "High affinity nerve growth factor receptor (Homo sapiens, UniProt P04629)", "sequence (P04629 whole entry)": "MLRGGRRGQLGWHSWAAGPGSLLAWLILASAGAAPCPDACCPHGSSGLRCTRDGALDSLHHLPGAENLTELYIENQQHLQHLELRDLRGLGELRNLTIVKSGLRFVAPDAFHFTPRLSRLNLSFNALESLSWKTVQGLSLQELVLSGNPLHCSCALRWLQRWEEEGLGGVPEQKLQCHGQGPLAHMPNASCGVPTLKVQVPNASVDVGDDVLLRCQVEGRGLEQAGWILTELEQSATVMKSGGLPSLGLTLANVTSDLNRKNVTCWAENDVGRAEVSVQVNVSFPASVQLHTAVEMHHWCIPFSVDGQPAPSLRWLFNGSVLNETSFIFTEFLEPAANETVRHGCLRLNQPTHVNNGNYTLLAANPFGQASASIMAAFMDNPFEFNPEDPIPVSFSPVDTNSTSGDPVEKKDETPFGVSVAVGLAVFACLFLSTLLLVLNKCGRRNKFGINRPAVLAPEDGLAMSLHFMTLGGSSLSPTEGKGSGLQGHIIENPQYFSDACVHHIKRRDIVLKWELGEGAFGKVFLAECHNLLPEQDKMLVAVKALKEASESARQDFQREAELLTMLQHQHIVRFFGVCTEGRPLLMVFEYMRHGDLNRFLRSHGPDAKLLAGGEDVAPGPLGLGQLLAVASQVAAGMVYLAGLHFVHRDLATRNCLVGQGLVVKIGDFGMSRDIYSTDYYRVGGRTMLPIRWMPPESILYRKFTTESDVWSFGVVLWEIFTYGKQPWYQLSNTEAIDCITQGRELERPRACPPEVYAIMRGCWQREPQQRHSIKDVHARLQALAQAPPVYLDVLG", "test": "Inhibition of TRKA (unknown origin) in presence of [gamma-33P]ATP"}, "[10]": {"molecular_target": "Casein kinase I homolog 1 (Saccharomyces cerevisiae S288c) (UniProt P23291)", "test": "Inhibition of yeast CK1 assessed as residual activity at 0.1 uM relative to control"}, "[11]": {"molecular_target": "Casein kinase I isoform gamma-1 (Homo sapiens) (UniProt Q9HCP0)", "sequence (Q9HCP0 whole entry, looked up, the tested form may be a part, canonical isoform)": "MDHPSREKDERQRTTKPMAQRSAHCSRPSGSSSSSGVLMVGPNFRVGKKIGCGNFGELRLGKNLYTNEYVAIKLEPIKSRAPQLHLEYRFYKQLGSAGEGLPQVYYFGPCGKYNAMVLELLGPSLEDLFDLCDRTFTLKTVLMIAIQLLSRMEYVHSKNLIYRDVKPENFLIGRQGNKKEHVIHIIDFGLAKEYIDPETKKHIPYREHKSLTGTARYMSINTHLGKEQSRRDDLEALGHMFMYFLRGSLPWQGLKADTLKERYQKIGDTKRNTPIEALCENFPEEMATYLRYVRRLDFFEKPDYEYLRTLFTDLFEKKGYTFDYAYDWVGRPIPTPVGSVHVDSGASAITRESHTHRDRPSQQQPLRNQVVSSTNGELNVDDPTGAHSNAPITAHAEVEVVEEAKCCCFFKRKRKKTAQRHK", "test": "Inhibition of N-terminal 6His-tagged recombinant human CK1gamma1 (25 to 355 residues) expressed in baculovirus infected Sf21 cells assessed as residual activity at 1 uM relative to control"}, "[12]": {"test": "Cmax in Beagle dog at 5 mg/kg, po by LC-MS analysis", "assay_type": "ADME, organism-based, Canis lupus familiaris", "settings": "in vivo"}, "[13]": {"test": "Antitumor activity against human Acute myeloid leukemic cell xenografted in nu/nu mouse assessed as increase in median survival time at 120 mg/kg, po administered for 2 days and measured after 10 days in presence of cytarabine (reference value: 34 days)", "settings": "time 2 day"}, "KG-1": {"tested_on": "KG-1", "test": "Antiproliferative activity against human KG-1 cells assessed as inhibition of cell growth incubated for 72 hrs by cell-titer glo assay", "assay_type": "functional, cell-based", "settings": "KG-1, 72 h", "method_in_brief": "as §3"}, "[14]": {"molecular_target": "3-phosphoinositide-dependent protein kinase 1 (Homo sapiens) (UniProt O15530)", "test": "Inhibition of N-terminal His6-tagged recombinant human PDK1 (52 to end residues) expressed in baculovirus infected Sf21 cells assessed as residual activity at 0.1 uM relative to control"}, "[15]": {"molecular_target": "Mitogen-activated protein kinase 11 (Homo sapiens) (UniProt Q15759)", "test": "Inhibition of N-terminal GST fusion protein corresponding to full-length human SAPK2b expressed in E. coli assessed as residual activity at 0.1 uM relative to control"}, "HEL": {"tested_on": "HEL", "test": "Antiproliferative activity against human HEL cells assessed as inhibition of cell growth incubated for 72 hrs by cell-titer glo assay", "assay_type": "functional, cell-based", "method_in_brief": "as §3"}, "[16]": {"test": "Clearance in Beagle dog at 5 mg/kg, iv by LC-MS analysis", "assay_type": "ADME, organism-based, Canis lupus familiaris", "settings": "in vivo"}}, "note": "Calls of active or inactive are those of the source. No cut-off for these calls is given here."}
{"smiles": "CN1CCN(c2ccc(OC(F)(F)F)c(Nc3ncc4c(n3)-c3c(c(C(N)=O)nn3CCO)CC4)c2)CC1", "note": "[ONVANSERTIB]", "values": [{"measurement": "IC50", "setting": "SK-LU-1", "result": 443, "unit": "nM"}, {"measurement": "IC50", "setting": "PANC-1", "result": 184, "unit": "nM"}, {"measurement": "IC50", "setting": "[1]", "result": 36, "unit": "nM"}, {"measurement": "IC50", "setting": "[2]", "result": "> 10000", "unit": "nM"}, {"measurement": "IC50", "setting": "NCI-H2228", "result": 335, "unit": "nM"}, {"measurement": "Activity", "setting": "[3]", "result": 87, "unit": "%"}, {"measurement": "IC50", "setting": "NCI-H1770", "result": 68, "unit": "nM"}, {"measurement": "IC50", "setting": "COLO-741", "result": 108, "unit": "nM"}, {"measurement": "IC50", "setting": "NCI-H1437", "result": 39, "unit": "nM"}, {"measurement": "Activity", "setting": "U2OS", "result": "Active"}, {"measurement": "Activity", "setting": "[4]", "result": 74, "unit": "%"}, {"measurement": "IC50", "setting": "DLD-1", "result": 329, "unit": "nM"}, {"measurement": "IC50", "setting": "LS180", "result": 192, "unit": "nM"}, {"measurement": "AUC", "setting": "[5]", "result": 4.2, "unit": "µM·h"}, {"measurement": "Activity", "setting": "[6]", "result": 113, "unit": "%"}, {"measurement": "TGI", "setting": "HT-29", "result": "Active"}, {"measurement": "inhibition in vivo at 60 mg/kg", "setting": "HL-60", "result": 98, "unit": "%"}, {"measurement": "IC50", "setting": "[7]", "result": "> 10000", "unit": "nM"}, {"measurement": "IC50", "setting": "HCT-15", "result": 156, "unit": "nM"}, {"measurement": "IC50", "setting": "[8]", "result": "> 10000", "unit": "nM"}, {"measurement": "IC50", "setting": "[9]", "result": "> 10000", "unit": "nM"}, {"measurement": "Activity", "setting": "[10]", "result": 42, "unit": "%"}, {"measurement": "Activity", "setting": "[11]", "result": 60, "unit": "%"}, {"measurement": "Cmax", "setting": "[12]", "result": 1200, "unit": "nM"}, {"measurement": "Time", "setting": "[13]", "result": 79, "unit": "days"}, {"measurement": "IC50", "setting": "KG-1", "result": 58, "unit": "nM"}, {"measurement": "Activity", "setting": "[14]", "result": 142, "unit": "%"}, {"measurement": "Activity", "setting": "[15]", "result": 152, "unit": "%"}, {"measurement": "IC50", "setting": "HEL", "result": 48, "unit": "nM"}, {"measurement": "clearance", "setting": "[16]", "result": 43.8, "unit": "mL/min/kg"}]}
